In data set [1] the test system is Mus musculus. As to the kind of experiment: Anticonvulsant activity administered intra peritoneally to mouse at subcutaneous metrazol test. The class given is functional. The note with it: sc.
The test system of data set [2] is Rattus norvegicus. The experiment in a line: Anticonvulsant activity administered orally to rat at subcutaneous metrazol test. It is filed as functional.
Data set [3] has as its system Mus musculus. As to the kind of experiment: Anti convulsant activity administered intra peritoneally to mouse for subcutaneous metrazol test at 0.5 h with dose of 300 mg/kg; 0/1= No of animals protected /No of animals tested. It is filed as functional.
Data set [4] can be described thus: Anti convulsant activity administered intra peritoneally to mouse for toxicity at 0.5 hr with dose of 30 mg/kg; 0/4= No of animals exhibiting toxicity /No of animals tested. It is filed as organism-based. Also on record: dose 30 mg/kg. The note with it: in vivo, ip.
For data set [5], the system named is Mus musculus. As to the kind of experiment: Anti convulsant activity administered intra peritoneally to mouse at maximal electroshock test at 4 hr after the drug administered with dose of 100 mg/kg; 0/3= No of animals protected /No of animals tested. It is filed as functional. In general terms: The maximal electroshock test induces tonic seizures with an electrical stimulus.

The nature of data set [6]: Anti convulsant activity administered intra peritoneally to mouse for toxicity at 4 hr with dose of 30 mg/kg; 0/2= No of animals exhibiting toxicity /No of animals tested. The class given is organism-based. The arrangement: dose 30 mg/kg. The note with it: in vivo, ip.
Data set [7] relates to Mus musculus. As to the kind of experiment: Anti convulsant activity administered intra peritoneally to mouse for subcutaneous metrazol test at 4 hr after the drug administered with dose of 30 mg/kg; 0/1= No of animals protected /No of animals tested. The class given is functional. Conditions: route intraperitoneal.
Data set [8] relates to Mus musculus. The experiment in a line: Anti convulsant activity administered intra peritoneally to mouse for subcutaneous metrazol test at 0.5 hr with dose of 30 mg/kg; 0/1= No of animals protected /No of animals tested. The class given is functional.
Data set [9] in a line: Anti convulsant activity administered intra peritoneally to mouse for toxicity at 0.5 hr with dose of 100 mg/kg; 1/8= No of animals exhibiting toxicity /No of animals tested. It is filed as organism-based. Also on record: dose 100 mg/kg. Conditions: in vivo, ip.
Data set [10] has as its system Rattus norvegicus. The experiment in a line: Anticonvulsant activity after oral administration of 50 mg/kg dose after 2 hr in rats; +++ means 75% of the animal is protected. Also on record: dose 50 mg/kg. The class given is functional, organism-based. Summed up: (§1)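 Oral dosing of rats at a single dose, compound dissolved or suspended in 0.5% methylcellulose. Protection in the MES or scMet test checked 15 min, 30 min, 1 h, 2 h and 4 h after dosing. Scored as 25/50/75/100% of animals protected (+ to ++++), – for none.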

Data set [11] has as its system Mus musculus. The experiment in a line: Anti convulsant activity administered intra peritoneally to mouse at maximal electroshock test at 4 hr after the drug administered with dose of 30 mg/kg; 0/1= No of animals protected /No of animals tested. It is filed as functional.
In data set [12] the test system is Rattus norvegicus. The experiment in a line: Anticonvulsant activity after oral administration of 50 mg/kg dose after 1 hr in rats;+means 25% of the animals protected. The arrangement: dose 50 mg/kg. The class given is functional, organism-based. Put shortly: as §1
Data set [13] relates to Mus musculus. The experiment in a line: Anti convulsant activity administered intra peritoneally to mouse for subcutaneous metrazol test at 0.5 hr with dose of 100 mg/kg; 0/1= No of animals protected /No of animals tested. The class given is functional.
Data set [14] in a line: Anti convulsant activity administered intra peritoneally to mouse for toxicity at 4 hr with dose of 300 mg/kg; 0/2= No of animals exhibiting toxicity /No of animals tested. The class given is organism-based. The arrangement: dose 300 mg/kg. The note with it: in vivo, ip.
Data set [15] relates to Rattus norvegicus. The experiment in a line: Anticonvulsant activity after oral administration of 125 mg/kg dose after 30 min in rats;++ means 50% of the animals protected. The class given is functional, organism-based. Also on record: dose 125 mg/kg. Summed up: as §1
Data set [16] relates to Rattus norvegicus. The experiment in a line: Anticonvulsant activity after oral administration of 50 mg/kg dose after 30 min in rats; ++ means 50% of the animal protected. The class given is functional, organism-based. The arrangement: dose 50 mg/kg. Put shortly: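 Rats dosed orally with compound dissolved or suspended in 0.5% methylcellulose (0.04 mL per 10 g body weight). Anticonvulsant protection (MES or scMet) and toxicity scored at 15 min, 30 min, 1 h, 2 h and 4 h after dosing. Graded in steps of 25% of animals protected or showing toxicity.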

Data set [17] in a line: Anti convulsant activity administered intra peritoneally to mouse for toxicity at 4 hr with dose of 100 mg/kg; 0/4= No of animals exhibiting toxicity /No of animals tested. The class given is organism-based. Also on record: dose 100 mg/kg. The note with it: in vivo, ip.
For data set [18], the system named is Mus musculus. As to the kind of experiment: Anti convulsant activity administered intra peritoneally to mouse for subcutaneous metrazol test at 4 hr with dose of 300 mg/kg; 0/1= No of animals protected /No of animals tested. The class given is functional.
In data set [19] the test system is Mus musculus. As to the kind of experiment: Anti convulsant activity administered intra peritoneally to mouse for subcutaneous metrazol test at 4 hr after the drug administered with dose of 100 mg/kg; 0/1= No of animals protected /No of animals tested. It is filed as functional.
The test system of data set [20] is Mus musculus. The experiment in a line: Anti convulsant activity administered intra peritoneally to mouse at maximal electroshock test at 4 hr after the drug administered with dose of 300 mg/kg; 1/1= No of animals protected /No of animals tested. It is filed as functional.
The subject of data set [21] is Mus musculus. As to the kind of experiment: Anti convulsant activity administered intra peritoneally to mouse at maximal electroshock test at 0.5 hr after the drug administered with dose of 300 mg/kg; 1/1= No of animals protected /No of animals tested. It is filed as functional.
The subject of data set [22] is Mus musculus. As to the kind of experiment: Anti convulsant activity administered intra peritoneally to mouse at maximal electroshock test at 0.5 hr after the drug administered with dose of 100 mg/kg; 0/3= No of animals protected /No of animals tested. It is filed as functional.
Data set [23] deals with Mus musculus. The experiment in a line: Anticonvulsant activity administered intra peritoneally to mouse for protective index of subcutaneous metrazol test. The class given is functional.
Data set [24] deals with Rattus norvegicus. The experiment in a line: Anticonvulsant activity administered orally to rat for protective index of subcutaneous metrazol test. It is filed as functional.
The test system of data set [25] is Mus musculus. As to the kind of experiment: Anticonvulsant activity administered intra peritoneally to mouse at maximal electro shock test; the interval in parenthesis stands for 95% confidence interval. The class given is functional.
A short description of data set [26]: Anticonvulsant activity administered intra peritoneally to mouse for toxicity. The note with it: in vivo, ip.

Where only a bound is given, the exact number is not on record here.

The term ED50 denotes the dose at which the effect has come halfway, by size or by number of responders. As to `CCCC(CCC)C(=O)O` [VALPROIC ACID], the ED50 in data set [1] came to 220 mg/kg; in [2], 646 mg/kg.

On to `CN(C)C(=O)NC(=O)C1C(C)(C)C1(C)C`, for which the Activity is on record as 0 in [3]; 0 in data set [5]; 0 in [7]; 0 in data set [8]; 25% of the animals protected in data set [10]; 0 in data set [11]. For the same compound, the Activity in [12] is on record as 25% of the animals protected; in data set [13] it was 0; in data set [15], 25% of the animals protected; in data set [16] it was 25% of the animals protected; in data set [18], 0; in [19], 0. In addition, the figures for the Activity in data set [20], in [21] and in data set [22] were 1, 1 and 0, respectively. Moreover, the Toxicity came out at 0 in [4]; 0 in data set [6]; 1 in [9]; 0 in data set [14]; 0 in data set [17].

Take `CC1(C)C(C(N)=O)C1(C)C`: the Activity in data set [23] is reported as 1.7; in data set [24], 7.3.

The TD50 is the 50% point of the dose-response relation for the toxic effect studied. Higher therefore signals lower toxicity. In the case of `CC1(C)C(C(=O)NCO)C1(C)C`, the ED50 is 120 mg/kg in [1] and over 220 mg/kg in data set [25]. The compound further had a TD50 in [26] of 146 mg/kg.

The record behind these values is ChEMBL document CHEMBL1138683 (J Med Chem, 2004).
